Measured values taken from ChEMBL document CHEMBL1926598, “Synthesis, anti-inflammatory activity and ulcerogenic liability of novel nitric oxide donating/chalcone hybrids” (Bioorg Med Chem, 2012).

What was measured:
Rattus norvegicus [1] = assay: Antiinflammatory activity in albino rat assessed as inhibition of carrageenan-induced paw edema at 100 mg/kg, po administered 30 mins prior to challenge measured after 4 hrs relative to untreated control; assay type: functional
In short: (§1)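 Adult male albino rats (120–140 g), groups of four, fasted 24 h with water allowed. Test compound suspended in 0.5% w/v CMC in water, given orally at 100 mg/kg; controls received CMC alone. After 30 min, 0.1 mL of 1% carrageenan in saline injected subplantar into right hind paw, saline into left. Paw thickness measured by caliper; % inhibition = [(VR−VL)control − (VR−VL)treated]/(VR−VL)control ×100; one-way ANOVA versus control.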

Rattus norvegicus [2] = assay: Antiinflammatory activity in albino rat assessed as inhibition of carrageenan-induced paw edema at 100 mg/kg, po administered 30 mins prior to challenge measured after 1 hr relative to untreated control; assay type: functional; in short: as §1
Rattus norvegicus [3] = assay: Antiinflammatory activity in albino rat assessed as inhibition of carrageenan-induced paw edema at 100 mg/kg, po administered 30 mins prior to challenge measured after 5 hrs relative to untreated control; assay type: functional; in short: as §1
Rattus norvegicus [4] = assay: Antiinflammatory activity in albino rat assessed as inhibition of carrageenan-induced paw edema at 100 mg/kg, po administered 30 mins prior to challenge measured after 3 hrs relative to untreated control; assay type: functional; in short: as §1
Rattus norvegicus [5] = assay: Gastric toxicity in albino rat assessed as ulcer index at 100 mg/kg, po after 5 hrs; assay type: organism-based; design: dose 100 mg/kg, route oral; details: in vivo
In short: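 Rats dosed orally at 100 mg/kg in 0.5% CMC (n = 4). Stomach lesions counted and graded by area: level I <1 mm², II 1–3 mm², III >3 mm². Ulcer index = 1×(level I count) + 2×(level II) + 3×(level III). Mean ± SEM; one-way ANOVA versus control.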

Rattus norvegicus [6] = assay: Antiinflammatory activity in albino rat assessed as inhibition of carrageenan-induced paw edema at 100 mg/kg, po administered 30 mins prior to challenge measured after 2 hrs relative to untreated control; assay type: functional; in short: as §1
[7] = Induction of nitric oxide release at 0.1 mM after 3 hrs in phosphate buffer at pH 7.4 by Griess assay; assay type: physicochemical; details: pH 7.4, 3 h, 100 µM
In short: (§2)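 Compound at a final 10^-4 M with 0.5 mM N-acetylcysteine in phosphate buffer pH 7.4 at 37 °C. Reaction mixture treated with Griess reagent (sulfanilamide, N-naphthylethylenediamine, phosphoric acid), 10 min at room temperature, absorbance read at 546 nm. Sodium nitrite standards (10–80 nmol/mL) used for calibration. NO reported as mol/mol, n = 4 reaction mixtures.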

[8] = Induction of nitric oxide release at 0.1 mM after 6 hrs in phosphate buffer at pH 7.4 by Griess assay; assay type: physicochemical; details: pH 7.4, 6 h, 100 µM; in short: as §2
[9] = Induction of nitric oxide release at 0.1 mM after 5 hrs in phosphate buffer at pH 7.4 by Griess assay; assay type: physicochemical; details: pH 7.4, 5 h, 100 µM; in short: as §2
Rattus norvegicus [10] = assay: Antiinflammatory activity in albino rat assessed as inhibition of carrageenan-induced paw edema at 100 mg/kg, po administered 30 mins prior to challenge measured after 3 hrs relative to indomethacin; assay type: functional; design: scale not given: the % may be the effect or the level left
In short: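 Carrageenan paw edema in male albino rats (120–140 g, n = 4, fasted 24 h), compound 100 mg/kg po in 0.5% CMC 30 min before subplantar 1% carrageenan (0.1 mL). Percent edema inhibition at the stated hour from right minus left paw thickness versus the CMC control, then expressed as a percentage of the indomethacin (100 mg/kg) response at the same time.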

[11] = Induction of nitric oxide release at 0.1 mM after 1 hr in phosphate buffer at pH 7.4 by Griess assay; assay type: physicochemical; details: pH 7.4, 1 h, 100 µM; in short: as §2
[12] = Induction of nitric oxide release at 0.1 mM in 0.1 N HCl buffer at pH 1.0 by Griess assay; assay type: physicochemical; details: pH 1, 100 µM
In short: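 Griess procedure as at neutral pH, but in 0.1 N HCl pH 1 in place of phosphate buffer. Compound at a final 10^-4 M with N-acetylcysteine, 37 °C. Absorbance read at 546 nm against sodium nitrite standards (10–80 nmol/mL). Release expressed relative to a theoretical 1 mol NO/mol compound.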

[13] = Induction of nitric oxide release at 0.1 mM after 4 hrs in phosphate buffer at pH 7.4 by Griess assay; assay type: physicochemical; details: pH 7.4, 4 h, 100 µM; in short: as §2
[14] = Induction of nitric oxide release at 0.1 mM after 2 hrs in phosphate buffer at pH 7.4 by Griess assay; assay type: physicochemical; details: pH 7.4, 2 h, 100 µM; in short: as §2

| Compound | inhibition in vivo at 100 mg/kg (Rattus norvegicus [1]) [%] | inhibition in vivo at 100 mg/kg (Rattus norvegicus [2]) [%] | inhibition in vivo at 100 mg/kg (Rattus norvegicus [3]) [%] | inhibition in vivo at 100 mg/kg (Rattus norvegicus [4]) [%] | UI (Rattus norvegicus [5]) | inhibition in vivo at 100 mg/kg (Rattus norvegicus [6]) [%] | Activity [7] [mol/mol] | Activity [8] [mol/mol] | Activity [9] [mol/mol] | Activity (Rattus norvegicus [10]) [%] | Activity [11] [mol/mol] | Activity [12] | Activity [13] [mol/mol] | Activity [14] [mol/mol] |
| --- | --- | --- | --- | --- | --- | --- | --- | --- | --- | --- | --- | --- | --- | --- |
| Nc1ccc(C(=O)/C=C/c2ccc(Cl)cc2)cc1 | 58 | 41 | 54 | 60 | 18 | 50 | – | – | – | – | – | – | – | – |
| Nc1ccc(C(=O)/C=C/c2ccc3c(c2)OCO3)cc1 | 50 | 32 | 47 | 55 | 20 | 44 | – | – | – | – | – | – | – | – |
| Nc1ccc(C(=O)/C=C/c2ccco2)cc1 | 33 | 33 | 30 | 42 | 29 | 38 | – | – | – | – | – | – | – | – |
| COc1ccc(/C=C/C(=O)c2ccc(NC(=O)CBr)cc2)cc1 | 41 | 37 | 34 | 46 | 28 | 42 | – | – | – | – | – | – | – | – |
| O=C(CBr)Nc1ccc(C(=O)/C=C/c2ccc3c(c2)OCO3)cc1 | 48 | 40 | 46 | 53 | 24 | 45 | – | – | – | – | – | – | – | – |
| O=C(CBr)Nc1ccc(C(=O)/C=C/c2ccco2)cc1 | 33 | 30 | 25 | 41 | 25.8 | 37 | – | – | – | – | – | – | – | – |
| CC(Br)C(=O)Nc1ccc(C(=O)/C=C/c2ccc(Cl)cc2)cc1 (centres undefined) | 54 | 39 | 50 | 59 | 16.7 | 45 | – | – | – | – | – | – | – | – |
| COc1ccc(/C=C/C(=O)c2ccc(NC(=O)C(C)Br)cc2)cc1 (centres undefined) | 38 | 39 | 31 | 40 | 30.1 | 40 | – | – | – | – | – | – | – | – |
| CC(Br)C(=O)Nc1ccc(C(=O)/C=C/c2ccc3c(c2)OCO3)cc1 (centres undefined) | 53 | 37 | 50 | 56 | 18 | 43 | – | – | – | – | – | – | – | – |
| CC(Br)C(=O)Nc1ccc(C(=O)/C=C/c2ccco2)cc1 (centres undefined) | 36 | 30 | 34 | 42 | 25.3 | 37 | – | – | – | – | – | – | – | – |
| CC(=O)c1ccc(OCC(=O)Nc2ccc(C(=O)/C=C/c3ccc(Cl)cc3)cc2)cc1 | 58 | 43 | 55 | 61 | 8.1 | 52 | – | – | – | – | – | – | – | – |
| COc1ccc(/C=C/C(=O)c2ccc(NC(=O)COc3ccc(C(C)=O)cc3)cc2)cc1 | 33 | 28 | 30 | 42 | 6 | 35 | – | – | – | – | – | – | – | – |
| CC(=O)c1ccc(OCC(=O)Nc2ccc(C(=O)/C=C/c3ccco3)cc2)cc1 | 39 | 28 | 36 | 45 | 5 | 32 | – | – | – | – | – | – | – | – |
| C/C(=N/O)c1ccc(OCC(=O)Nc2ccc(C(=O)/C=C/c3ccc(Cl)cc3)cc2)cc1 | 55 | 39 | 49 | 66 | 2.2 | 54 | 0.22 | 0.36 | 0.37 | 85 | 0.13 | Not Active | 0.41 | 0.19 |
| COc1ccc(/C=C/C(=O)c2ccc(NC(=O)COc3ccc(/C(C)=N\O)cc3)cc2)cc1 | 42 | 33 | 37 | 46 | 5 | 41 | 0.14 | 0.15 | 0.16 | 59 | 0.11 | Not Active | 0.3 | 0.12 |
| C/C(=N/O)c1ccc(OCC(=O)Nc2ccc(C(=O)/C=C/c3ccc4c(c3)OCO4)cc2)cc1 | 52 | 40 | 44 | 59 | 4 | 49 | 0.25 | 0.24 | 0.26 | 77 | 0.14 | Not Active | 0.31 | 0.16 |
| C/C(=N/O)c1ccc(OCC(=O)Nc2ccc(C(=O)/C=C/c3ccco3)cc2)cc1 | 48 | 36 | 42 | 49 | 4.8 | 44 | 0.12 | 0.13 | 0.14 | 64 | 0.1 | Not Active | 0.28 | 0.12 |
| COc1ccc(/C=C/C(=O)c2ccc(NC(=O)COCc3c(-c4ccccc4)no[n+]3[O-])cc2)cc1 | 55 | 30 | 49 | 56 | 2 | 42 | 0.47 | 0.3 | 0.52 | 73 | 0.11 | Not Active | 0.482 | 0.27 |
| O=C(COCc1c(-c2ccccc2)no[n+]1[O-])Nc1ccc(C(=O)/C=C/c2ccco2)cc1 | 58 | 30 | 49 | 59 | 2.5 | 45 | 0.4 | 0.54 | 0.65 | 76 | 0.16 | Not Active | 0.499 | 0.23 |
| COc1ccc(/C=C/C(=O)c2ccc(N)cc2)cc1 | 48 | 42 | 40 | 51 | 22.5 | 48 | – | – | – | – | – | – | – | – |
| [O-][n+]1onc(-c2ccccc2)c1CO | – | – | – | – | 1.5 | – | – | – | – | – | – | – | – | – |
